In paper PMC9220501 (Chemico-Biological Interactions, 2022) one finds IC50 data, which are given here for 5 compounds.

The structures appear in SMILES notation.

Format in all cases: cell-based
For one assay, the system named is lung fibroblasts MRC-5. The assay is described as follows: MTT cytotoxicity assay, normal MRC-5. The following applies: Homo sapiens, MRC5, 72 h, read-out: IC50 MRC-5. A general note: Tetrazolium dyes change colour on reduction, which living cells bring about.
The test system of assay [1] is colon adenocarcinoma LS174. The assay is described as follows: MTT cytotoxicity assay, LS174. To be noted: Homo sapiens, LS174, 72 h, read-out: IC50 LS174.
Assay [2] concerns cervical adenocarcinoma HeLa. As to the kind of experiment: MTT cytotoxicity assay, HeLa. The following applies: Homo sapiens, 72 h, read-out: IC50 HeLa.
The subject of assay [3] is chronic myelogenous leukemia K562 cells. The assay is described as follows: MTT cytotoxicity assay, K562. The following applies: Homo sapiens, K562, 72 h, read-out: IC50 K562.
In a further assay the test system is malignant melanoma A375. As to the kind of experiment: MTT cytotoxicity assay, A375. To be noted: Homo sapiens, A-375, 72 h, read-out: IC50 A375. In a few lines:
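A375 cells were kept in RPMI 1640 with 10% FBS, 2 mM L-glutamine, 25 mM HEPES and penicillin-streptomycin at 37 °C and 5% CO2. Cells were seeded at 3000 per well and allowed to adhere for 20 h. They were treated for 72 h, and survival was read by MTT. IC50 is the mean ± SD of three independent experiments.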

In a further assay the test system is lung carcinoma A549. As to the kind of experiment: MTT cytotoxicity assay, A549. To be noted: Homo sapiens, A549, 72 h, read-out: IC50 A549.

Turning to `COC(=O)C1=C(C)N(C)C(=S)NC1c1ccc(C(=O)O)cc1` (centres unmarked) [4d, 4-(5-(methoxycarbonyl)-1,2,3,4-tetrahydro-1,6-dimethyl-2-thioxopyrimidin-4-yl)benzoic acid], the IC50 in the assay on lung fibroblasts MRC-5 is 169 ± 8.98 µM; in assay [1], > 200 µM; in assay [2] it was 139 ± 7.64 µM; in assay [3], 195 ± 7.62 µM; in the assay on malignant melanoma A375, 199.6 ± 0.59 µM.

For the compound `COC(=O)C1=C(C)N(C)C(=S)NC1c1ccccc1` (centres unmarked) [4a, Methyl 1,2,3,4-tetrahydro-1,6-dimethyl-2-thioxo-4-phenylpyrimidine-5-carboxylate], the half-inhibitory concentration (IC50) with lung fibroblasts MRC-5 amounted to 92.97 ± 0.59 µM; in assay [1], 170.5 ± 1.28 µM; in assay [2], 128 ± 15.4 µM; in assay [3], 163 ± 4.62 µM; with malignant melanoma A375, 123 ± 7.17 µM.

Consider `COC(=O)C1=C(C)N(C)C(=S)NC1c1ccc(Cl)cc1` (centres unmarked) [4b, Methyl 4-(4′-chlorophenyl)-1,2,3,4-tetrahydro-1,6-dimethyl-2-thioxopyrimidine-5-carboxylate], for which the IC50 with lung carcinoma A549 was found to be 123 ± 6.05 µM; in the assay with lung fibroblasts MRC-5, 28.2 ± 0.32 µM; in assay [1], 153 ± 9.08 µM; in assay [2], 81.8 ± 9.57 µM; in assay [3] it was 95.9 ± 1.85 µM; with malignant melanoma A375, 102 ± 6.26 µM.

With `COC(=O)C1=C(C)N(C)C(=S)NC1c1ccc([N+](=O)[O-])cc1` (centres unmarked) [4c, Methyl 4-(4′-nitrophenyl)-1,2,3,4-tetrahydro-1,6-dimethyl-2-thioxopyrimidine-5-carboxylate], the IC50 in the assay with lung fibroblasts MRC-5 was 88.9 ± 6.31 µM; in assay [1], 185 ± 5.5 µM; in assay [2], 122 ± 12.8 µM; in assay [3], 193 ± 3.75 µM; in the assay with malignant melanoma A375, 158 ± 7.84 µM.

Consider `COC(=O)C1=C(C)N(C)C(=S)NC1c1ccc(O)c(OC)c1` (centres unmarked) [4e, Methyl 1,2,3,4-tetrahydro-4-(4′-hydroxy-3′-methoxyphenyl)-1,6-dimethyl-2-thioxopyrimidine-5-carboxylate], for which the IC50 was determined as 114 ± 2.36 µM in the assay on lung fibroblasts MRC-5; 196 ± 2.87 µM in assay [1]; 157 ± 6.52 µM in assay [2]; 197 ± 0.54 µM in assay [3]; 176 ± 2.9 µM in the assay on malignant melanoma A375.

The IC50 is the concentration at which inhibition is half-maximal.
